Laboratory results reported in PMC6531046 (Bioorganic & medicinal chemistry, 2019).
Entries after “also recorded” stand apart in the source; their conditions may differ.

Tests used:
tubulin = tubulin (Trypanosoma brucei rhodesiense, UniProt P04106+P04107); test: Tubulin polymerization in T. brucei cells; format: cell-based; conditions: 12 h treatment, different doses, western blot vs DMSO
Outline: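 Bloodstream-form T. b. brucei Lister 427 (HMI-9, 10% FBS, 37°C, 7.5% CO2) treated 12 h with varying doses in 0.5% DMSO; washed in TDB with protease inhibitors, lysed 5 min at 4°C in Pipes pH 6.8/EGTA/MgCl2/0.15% Triton X-100/glycerol; 15,000 g 30 min spin separated soluble (non-polymerized) supernatant from pellet, RIPA-boiled (polymerized). Equal cell-equivalent fractions blotted with anti-tubulin antibody.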

[1] = tested on: T. b. brucei Lister 427 cells; test: T. brucei cell viability analysis; format: cell-based, Trypanosoma brucei brucei; conditions: IC50 mammalian cells / IC50 T. brucei
Outline: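 Index is mammalian-cell IC50 divided by T. brucei IC50. Parasite arm: bloodstream-form Lister 427 in HMI-9/10% FBS, 37°C, 7.5% CO2; 5,000 cells, compound with 0.1% DMSO, 48 h; MTS 3 h, A490. Mammalian arm: HEK293 or RAW264.7 in RPMI1640/10% FBS, 3000 cells seeded 24 h, compound 48 h; MTT 3 h, A570. Quadruplicates normalized, dose–response fitted.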

[2] = tested on: T. b. brucei Lister 427 cells; conditions: earlier study, cited from earlier work

Chain of tubulin (P04107 whole entry): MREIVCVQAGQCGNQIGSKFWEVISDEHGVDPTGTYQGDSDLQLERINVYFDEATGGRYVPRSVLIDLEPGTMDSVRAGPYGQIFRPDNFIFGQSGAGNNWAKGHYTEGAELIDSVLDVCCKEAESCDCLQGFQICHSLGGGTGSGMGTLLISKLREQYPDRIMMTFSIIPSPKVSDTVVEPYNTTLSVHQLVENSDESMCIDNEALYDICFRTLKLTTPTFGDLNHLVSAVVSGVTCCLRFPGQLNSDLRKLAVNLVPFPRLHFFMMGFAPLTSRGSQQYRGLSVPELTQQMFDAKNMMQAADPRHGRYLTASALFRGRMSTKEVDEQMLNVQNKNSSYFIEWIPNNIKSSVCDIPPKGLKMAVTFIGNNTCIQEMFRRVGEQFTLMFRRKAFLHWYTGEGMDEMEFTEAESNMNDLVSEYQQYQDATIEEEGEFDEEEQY
Chain of tubulin (P04106 whole entry): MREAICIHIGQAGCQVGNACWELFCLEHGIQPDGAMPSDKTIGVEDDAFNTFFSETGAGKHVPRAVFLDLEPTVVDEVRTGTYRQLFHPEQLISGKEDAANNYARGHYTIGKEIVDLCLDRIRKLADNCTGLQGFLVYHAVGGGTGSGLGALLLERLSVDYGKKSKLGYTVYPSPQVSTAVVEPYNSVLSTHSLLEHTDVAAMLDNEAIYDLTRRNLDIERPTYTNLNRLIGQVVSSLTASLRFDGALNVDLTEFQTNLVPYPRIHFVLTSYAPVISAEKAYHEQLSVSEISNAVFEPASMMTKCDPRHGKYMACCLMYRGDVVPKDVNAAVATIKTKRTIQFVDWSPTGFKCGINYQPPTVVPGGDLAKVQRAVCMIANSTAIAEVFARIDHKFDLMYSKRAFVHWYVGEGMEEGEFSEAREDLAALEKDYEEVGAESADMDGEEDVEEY

Structure (SMILES)	effect on tubulin polymerization in T. brucei cells (tubulin)	selectivity index (mammalian cell line not given) [1]	selectivity index ([2]; IC50 human cell growth / IC50 T. brucei cell growth)	IC50 to inhibit trypanosomal cell proliferation [2] [nM]
Cc1cc(NC(=O)c2cc(C(F)(F)F)cc(C(F)(F)F)c2)ccc1NS(C)(=O)=O [Compound 5, N-(4-(Methylsulfonamido)-3-Methylphenyl)-3,5-Bis(Trifluoromethyl)Benzamide]	profound effect on tubulin function; also recorded: decreased the amount of polymerized tubulin in a dose-dependent manner; also recorded: inhibit the tubulin polymerization in T. brucei cells	above 50		
Cc1cc(NC(=O)c2cc(C(F)(F)F)cc(C(F)(F)F)c2)ccc1NS(=O)(=O)C(F)(F)F [Compound 15, N-(3-Methyl-4-Trifluoromethanesulfonylamino-Phenyl)-3,5-Bis-Trifluoromethyl-Benzamide]			around 7000	70
CCS(=O)(=O)Nc1ccc(NC(=O)c2ccc(Cl)c([N+](=O)[O-])c2)cc1Cl [Compound 39, 4-Chloro-N-(3-Chloro-4-(Ethylsulfonamido)-Phenyl)-3-Nitrobenzamide]		below 50		
CCS(=O)(=O)Nc1ccc(NC(=O)c2cc(C(F)(F)F)cc(C(F)(F)F)c2)cc1Cl [Compound 40, N-(3-Chloro-4-(Ethylsulfonamido)Phenyl)-3,5-Bis(Trifluoromethyl)Benzamide]		below 50		
N#Cc1ccc(C(=O)Nc2ccc(NS(=O)(=O)C(F)(F)F)c(F)c2)cc1 [Compound 57, 4-Cyano-N-(3-Fluoro-4-(Trifluoromethylsulfonamido)Phenyl)Benzamide]	decreased the amount of polymerized tubulin in a dose-dependent manner; also recorded: inhibit the tubulin polymerization in T. brucei cells			
